Laboratory results taken from ChEMBL document CHEMBL1122809, “Improved synthesis and antitumor activity of 2-bromo-2'-deoxyadenosine” (1984).

Tests used:
L1210 [1] = assay: Antitumor activity expressed as life span was determined against inoculated L1210 leukemia cells (1*10e5) in mice by 17.3 mg/kg dosage of compound (qd (x 3), for days 1,5,9); type: functional, Mus musculus
How it was run: (§1)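 Female mice (~18 g, housed six per cage) received L1210 cells intraperitoneally on day 0. Drug was made fresh and injected at 0.01 mL/g; the stated dose is per injection. Controls received the same volume of 0.154 M NaCl. Survival was followed, with deaths assigned to tumour by necropsy or to drug toxicity by set criteria. Life span is given as mean ± SD.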

L1210 [2] = assay: Antitumor activity expressed as life span was determined against inoculated L1210 leukemia cells (1*10e5) in mice by 22.5 mg/kg dosage of compound (qd (x 3), for days 1, 4, 7,10,13,16); type: functional, Mus musculus; how it was run: as §1
L1210 [3] = assay: Antitumor activity expressed percentage increase in life span was determined against inoculated L1210 leukemia cells (1*10e5) in mice by 5.6 mg/kg dosage of compound (qd (x 3), for days 1, 4, 7); type: functional; details: Mus musculus
How it was run: (§2)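 L1210 cells were given intraperitoneally to female mice (~18 g). Freshly prepared drug was injected at 0.01 mL/g, dose per injection, and saline-injected controls were run. The end point was duration of survival. ILS was calculated as percent increase in mean life span over controls. Mice surviving 60 days or more counted as long-term survivors, scored as 60 days.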

L1210 [4] = assay: Antitumor activity expressed percentage increase in life span was determined against inoculated L1210 leukemia cells (1*10e5) in mice by 5.6 mg/kg dosage of compound (qd (x 3), for days 1, 4, 7,10,13,16); type: functional; details: Mus musculus; how it was run: as §2
L1210 [5] = assay: Antitumor activity expressed percentage increase in life span was determined against inoculated L1210 leukemia cells (1*10e6) in mice by 11.3 mg/kg dosage of compound (qd (x 3), for days 1, 4, 7); type: functional; details: Mus musculus; how it was run: as §2
L1210 [6] = assay: Antitumor activity expressed percentage increase in life span was determined against inoculated L1210 leukemia cells (1*10e6) in mice by 110 mg/kg dosage of compound (qd (x 3), for days 1, 4, 7); type: functional; details: Mus musculus; how it was run: as §2
L1210 [7] = assay: Antitumor activity expressed as life span was determined against inoculated L1210 leukemia cells (1*10e6) in mice by 90 mg/kg dosage of compound (qd (x 3), for days 1, 4, 7); type: functional, Mus musculus; how it was run: as §1
L1210 [8] = assay: Antitumor activity expressed as life span was determined against inoculated L1210 leukemia cells (1*10e6) in mice by 22.5 mg/kg dosage of compound (qd (x 3), for days 1, 4, 7,10,13,16); type: functional, Mus musculus; how it was run: as §1
L1210 [9] = assay: Antitumor activity expressed as life span was determined against inoculated L1210 leukemia cells (1*10e6) in mice by 45 mg/kg dosage of compound (qd (x 3), for days 1, 4, 7); type: functional, Mus musculus; how it was run: as §1
L1210 [10] = assay: Antitumor activity expressed percentage increase in life span was determined against inoculated L1210 leukemia cells (1*10e5) in mice by 11.3 mg/kg dosage of compound (qd (x 3), for days 1, 4, 7,10,13,16); type: functional; details: Mus musculus; how it was run: as §2
L1210 [11] = assay: Antitumor activity expressed percentage increase in life span was determined against inoculated L1210 leukemia cells (1*10e5) in mice by 22.5 mg/kg dosage of compound (qd (x 3), for days 1,5,9); type: functional; details: Mus musculus; how it was run: as §2
L1210 [12] = assay: Antitumor activity expressed percentage increase in life span was determined against inoculated L1210 leukemia cells (1*10e6) in mice by 110 mg/kg dosage of compound (qd (x 3), for days 1-7); type: functional; details: Mus musculus; how it was run: as §2
L1210 [13] = assay: Antitumor activity expressed percentage increase in life span was determined against inoculated L1210 leukemia cells (1*10e6) in mice by 180 mg/kg dosage of compound (qd (x 3), for days 1, 4, 7); type: functional; details: Mus musculus; how it was run: as §2
L1210 [14] = assay: Antitumor activity expressed percentage increase in life span was determined against inoculated L1210 leukemia cells (1*10e6) in mice by 22.5 mg/kg dosage of compound (qd (x 3), for days 1, 4, 7); type: functional; details: Mus musculus; how it was run: as §2
L1210 [15] = assay: Antitumor activity expressed percentage increase in life span was determined against inoculated L1210 leukemia cells (1*10e6) in mice by 22.5 mg/kg dosage of compound (qd (x 3), for days 1, 4, 7,10,13,16); type: functional; details: Mus musculus; how it was run: as §2
L1210 [16] = assay: Antitumor activity expressed percentage increase in life span was determined against inoculated L1210 leukemia cells (1*10e6) in mice by 45 mg/kg dosage of compound (qd (x 3), for days 1, 4, 7); type: functional; details: Mus musculus; how it was run: as §2
M5076 = assay: Antitumor activity was evaluated by measuring mean life span in tumor (M5076) inoculated mice at 5.6 mg/kg (qd3hx8),days 1-34; type: functional, Mus musculus
How it was run: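 Female mice of about 18 g received subcutaneous M5076 implants matching those used for serial passage. Drug was freshly prepared and injected at 0.01 mL/g every 3 h (×8) on every 3rd day from day 1 to day 34, with the dose stated per injection. Controls received 0.154 M NaCl. Groups held 18 mice (11 in one group). Mean life span was reported as mean ± SD, and tumor volume was also assessed.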

L1210 [17] = assay: Antitumor activity expressed percentage increase in life span was determined against inoculated L1210 leukemia cells (1*10e6) in mice by 50 mg/kg dosage of compound (qd (x 3), for days 1- 7); type: functional; details: Mus musculus
How it was run: (§3)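 Female mice of about 18 g (BDF1, DBA/2 or C57Bl/6 stocks used) were inoculated intraperitoneally with 1 × 10^6 L1210 cells. Freshly prepared drug was given once daily from about 24 h after inoculation at 0.01 mL/g, with the dose stated per injection. Controls received 0.154 M NaCl, and groups held 6 mice. %ILS was taken from mean survival, with mice alive at 60 days or more counted as 60 days.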

L1210 [18] = assay: Antitumor activity expressed percentage increase in life span was determined against inoculated L1210 leukemia cells (1*10e6) in mice by 90 mg/kg dosage of compound (qd (x 3), for days 1, 4, 7); type: functional; details: Mus musculus; how it was run: as §3
L1210 [19] = assay: Antitumor activity expressed as life span was determined against inoculated L1210 leukemia cells (1*10e6) in mice by 5.6 mg/kg dosage of compound (qd (x 3), for days 1, 4, 7,10,13,16); type: functional, Mus musculus; how it was run: as §1
L1210 [20] = assay: Antitumor activity expressed as life span was determined against inoculated L1210 leukemia cells (1*10e6) in mice by 70 mg/kg dosage of compound (qd (x 3), for days 1, 4, 7); type: functional, Mus musculus; how it was run: as §1
L1210 [21] = assay: Antitumor activity expressed as life span was determined against inoculated L1210 leukemia cells (1*10e6) in mice by 140 mg/kg dosage of compound (qd (x 3), for days 1, 4, 7); type: functional, Mus musculus; how it was run: as §1
B16 melanoma (mouse) [22] = assay: Antitumor activity was evaluated by measuring mean life span in tumor (B16 melanoma) inoculated mice at 22.5 mg/kg (qd3hx8),days 1,4,7,10
B16 melanoma (mouse) [23] = assay: Antitumor activity was evaluated by measuring mean life span in tumor (B16 melanoma) inoculated mice at 22.5 mg/kg (qd3hx8),days 1,4,7,10,13,16
B16 melanoma (mouse) [24] = assay: Antitumor activity expressed percentage increase in life span was determined against inoculated B16 melanoma in mice by 11.3 mg/kg dosage of compound (qd3hx8), for days 1,4,7,10

What does the source list for Nc1nc(Br)nc2c1ncn2[C@H]1C[C@H](O)[C@@H](CO)O1?
Life span (L1210 [1]): 14 days; Life span (L1210 [2]): 20.67 days; ILS at 5.6 mg/kg (L1210 [3]): 60%; ILS at 5.6 mg/kg (L1210 [4]): 45%; ILS at 11.3 mg/kg (L1210 [5]): 104%; ILS at 110 mg/kg (L1210 [6]): 29%; Life span (L1210 [7]): 7 days; Life span (L1210 [8]): 16.08 days; Life span (L1210 [9]): 13.5 days; ILS at 11.3 mg/kg (L1210 [10]): 128%; ILS at 22.5 mg/kg (L1210 [11]): 176%; ILS at 110 mg/kg (L1210 [12]): 0%; ILS at 180 mg/kg (L1210 [13]): 0%; ILS at 22.5 mg/kg (L1210 [14]): 137%; ILS at 22.5 mg/kg (L1210 [15]): 127%; ILS at 45 mg/kg (L1210 [16]): 113%; Life span (M5076): 34.44 days; ILS at 50 mg/kg (L1210 [17]): 42%; ILS at 90 mg/kg (L1210 [18]): 11%; Life span (L1210 [19]): 10.5 days; Life span (L1210 [20]): 6.5 days; Life span (L1210 [21]): 8 days; Life span (B16 melanoma (mouse) [22]): 20.89 days; Life span (B16 melanoma (mouse) [23]): 19.22 days; ILS at 11.3 mg/kg (B16 melanoma (mouse) [24]): 66%
